Activity calls are given as the source filed them. The calls are words filed in the database; no cut-off is given here. Bridge positions count the residues as written; N and C are the ends. Square brackets hold non-standard residues; d marks the D form. Peptide text beside a SMILES is read from it. Nva = CCC[C@H](N)C(=O)O; Abu = CC[C@H](N)C(=O)O
How the values were obtained:
Type in all cases: cell-based
[1] = molecular target: T1, Neuronal acetylcholine receptor; alpha3/beta4 (Homo sapiens, UniProt P30926+P32297); assay: Inhibition of human alpha3beta4 nAChR expressed in Xenopus laevis oocytes by two-electrode voltage clamp technique
[2] = molecular target: T1, Neuronal acetylcholine receptor; alpha3/beta4; assay: Inhibition of alpha3beta4 nAChR (unknown origin) expressed in Xenopus laevis oocytes assessed as inhibition of acetylcholine-evoked current at 10 uM by voltage clamp technique
[3] = molecular target: Neuronal acetylcholine receptor; alpha4/beta2 (Rattus norvegicus) (UniProt P09483+P12390); assay: Displacement of [3H]epibatadine from rat alpha4beta2 nAChR expressed in HEK293 cells up to 10 uM after 2 hrs by betaplate counting analysis
Procedure, shortened: (§1)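 Membranes from HEK293 cells stably expressing α3β4 or α4β2 nAChR, homogenised in 50 mM Tris pH 7.4 and washed by centrifugation. Incubated 2 h at room temperature with peptide and 0.31 nM [3H]epibatidine; filtered on PEI-soaked glass fibre, counted. Nonspecific binding with 0.1 μM unlabeled epibatidine. Ki by Cheng–Prusoff from IC50.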

[4] = molecular target: Neuronal acetylcholine receptor; alpha3/beta2 (Rattus norvegicus, UniProt P04757+P12390); assay: Antagonist activity at rat alpha3beta2 nAChR expressed in HEK293 cells assessed as inhibition of epibatadine-induced effect after 30 mins by fluorescent membrane potential assay
Procedure, shortened: (§2)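 Stably transfected HEK293 lines (KXα3β4R2, KXα3β2R2, KXα4β2R2; rat subunits) grown in DMEM/10% FBS with G-418, plated 24 h before assay. Cells washed with HBSS, peptide added, then membrane potential blue dye, 30 min at 37 °C. Fluorescence (ex 565/em 530 nm) read up to 60 s after epibatidine to 0.1 μM. IC50 from maximal responses across concentrations; n = 4.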

[5] = molecular target: Neuronal acetylcholine receptor; alpha3/beta4 (Rattus norvegicus) (UniProt P04757+P12392); assay: Antagonist activity at rat alpha3beta4 nAChR expressed in HEK293 cells assessed as inhibition of epibatadine-induced effect at 10 uM after 30 mins by fluorescent membrane potential assay relative to mecamylamine
Procedure, shortened: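 Rat α3β4 nAChR stably expressed in HEK293 cells; crude, SPE-desalted individual peptides tested at 10 μM in HBSS with membrane potential blue dye, 30 min at 37 °C. Fluorescence change read after epibatidine (0.1 μM). Percent inhibition set against 10 μM mecamylamine taken as 100%.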

[6] = organism: Homo sapiens; assay: Selectivity for alpha3beta4 nAChR (unknown origin) expressed in Xenopus laevis oocytes over alpha3beta2 nAChR (unknown origin) expressed in Xenopus laevis oocytes
[7] = molecular target: Neuronal acetylcholine receptor; alpha4/beta2 (Rattus norvegicus, UniProt P09483+P12390); assay: Antagonist activity at rat alpha4beta2 nAChR expressed in HEK293 cells assessed as inhibition of epibatadine-induced effect after 30 mins by fluorescent membrane potential assay; procedure, shortened: as §2
[8] = molecular target: T1, Neuronal acetylcholine receptor; alpha3/beta4; assay: Inhibition of alpha3beta4 nAChR (unknown origin) expressed in Xenopus laevis oocytes assessed as inhibition of acetylcholine-evoked current by voltage clamp technique
Procedure, shortened: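 Oocytes expressing α3 chimera/β4 nAChR, voltage-clamped at ~22 °C. Concentrations below 1 μM perfused, with 1 s ACh pulses every 1 min; 1 μM and above given as a 5 min static bath. Lowest concentration tested 10 nM. IC50 from a concentration–response curve with top and bottom fixed at 100 and 0; n = 3–5 oocytes per concentration.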

[9] = molecular target: T2, Neuronal acetylcholine receptor; alpha3/beta4 (Rattus norvegicus, UniProt P04757+P12392); assay: Antagonist activity at rat alpha3beta4 nAChR expressed in HEK293 cells assessed as inhibition of epibatadine-induced effect after 30 mins by fluorescent membrane potential assay; procedure, shortened: as §2
[10] = molecular target: T2, Neuronal acetylcholine receptor; alpha3/beta4; assay: Displacement of [3H]epibatadine from rat alpha3beta4 nAChR expressed in HEK293 cells after 2 hrs by betaplate counting analysis; procedure, shortened: as §1
[11] = molecular target: Neuronal acetylcholine receptor; alpha3/beta2 (Homo sapiens) (UniProt P17787+P32297); assay: Inhibition of alpha3beta2 nAChR (unknown origin) expressed in Xenopus laevis oocytes assessed as inhibition of acetylcholine-evoked current up to 10 uM by voltage clamp technique
[12] = molecular target: Neuronal acetylcholine receptor subunit alpha-7 (Homo sapiens) (UniProt P36544); assay: Inhibition of alpha7 nAChR (unknown origin) expressed in Xenopus laevis oocytes assessed as inhibition of acetylcholine-evoked current at 10 uM by voltage clamp technique
Chain of Neuronal acetylcholine receptor subunit alpha-7 (Homo sapiens) (P36544 whole entry): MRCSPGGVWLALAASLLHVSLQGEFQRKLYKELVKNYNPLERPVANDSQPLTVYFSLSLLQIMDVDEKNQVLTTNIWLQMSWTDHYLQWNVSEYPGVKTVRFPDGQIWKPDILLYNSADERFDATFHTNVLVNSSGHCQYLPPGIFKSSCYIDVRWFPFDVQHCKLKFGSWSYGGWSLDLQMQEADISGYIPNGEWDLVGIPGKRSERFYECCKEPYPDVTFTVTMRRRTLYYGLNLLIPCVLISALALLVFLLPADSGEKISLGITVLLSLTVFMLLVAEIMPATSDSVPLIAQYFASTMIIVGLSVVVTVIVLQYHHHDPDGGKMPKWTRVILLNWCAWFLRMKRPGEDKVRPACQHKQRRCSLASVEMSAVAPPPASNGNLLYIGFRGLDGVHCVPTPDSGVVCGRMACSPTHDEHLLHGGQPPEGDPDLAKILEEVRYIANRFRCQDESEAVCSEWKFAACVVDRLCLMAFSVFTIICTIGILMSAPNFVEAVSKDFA

T2 sequence (P04757 whole entry): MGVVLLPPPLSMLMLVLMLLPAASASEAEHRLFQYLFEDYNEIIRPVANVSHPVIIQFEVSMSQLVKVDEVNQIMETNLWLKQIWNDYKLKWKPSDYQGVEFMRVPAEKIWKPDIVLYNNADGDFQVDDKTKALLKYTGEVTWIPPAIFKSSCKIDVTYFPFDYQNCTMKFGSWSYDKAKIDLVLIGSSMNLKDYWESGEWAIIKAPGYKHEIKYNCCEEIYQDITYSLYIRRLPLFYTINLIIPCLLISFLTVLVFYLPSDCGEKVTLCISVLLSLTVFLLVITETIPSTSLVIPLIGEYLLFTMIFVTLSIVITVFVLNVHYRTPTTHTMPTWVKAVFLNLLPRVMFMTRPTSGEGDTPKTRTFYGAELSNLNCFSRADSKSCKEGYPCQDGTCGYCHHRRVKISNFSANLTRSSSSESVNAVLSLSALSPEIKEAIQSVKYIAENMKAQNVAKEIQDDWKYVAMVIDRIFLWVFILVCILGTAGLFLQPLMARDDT
T2 sequence (P12392 whole entry): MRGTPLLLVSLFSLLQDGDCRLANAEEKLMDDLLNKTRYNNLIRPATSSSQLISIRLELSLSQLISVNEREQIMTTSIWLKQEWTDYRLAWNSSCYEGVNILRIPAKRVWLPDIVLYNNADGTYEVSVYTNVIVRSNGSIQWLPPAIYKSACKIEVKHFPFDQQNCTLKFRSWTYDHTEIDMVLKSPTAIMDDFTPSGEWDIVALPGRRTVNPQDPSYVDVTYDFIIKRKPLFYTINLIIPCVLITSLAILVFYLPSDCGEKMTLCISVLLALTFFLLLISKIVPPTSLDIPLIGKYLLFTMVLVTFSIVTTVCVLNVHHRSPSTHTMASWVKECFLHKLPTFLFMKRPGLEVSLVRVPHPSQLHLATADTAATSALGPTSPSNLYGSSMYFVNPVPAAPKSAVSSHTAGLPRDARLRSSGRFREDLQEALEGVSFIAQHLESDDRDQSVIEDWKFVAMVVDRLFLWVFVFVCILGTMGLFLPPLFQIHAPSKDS
Chain of Neuronal acetylcholine receptor; alpha4/beta2 (P09483 whole entry): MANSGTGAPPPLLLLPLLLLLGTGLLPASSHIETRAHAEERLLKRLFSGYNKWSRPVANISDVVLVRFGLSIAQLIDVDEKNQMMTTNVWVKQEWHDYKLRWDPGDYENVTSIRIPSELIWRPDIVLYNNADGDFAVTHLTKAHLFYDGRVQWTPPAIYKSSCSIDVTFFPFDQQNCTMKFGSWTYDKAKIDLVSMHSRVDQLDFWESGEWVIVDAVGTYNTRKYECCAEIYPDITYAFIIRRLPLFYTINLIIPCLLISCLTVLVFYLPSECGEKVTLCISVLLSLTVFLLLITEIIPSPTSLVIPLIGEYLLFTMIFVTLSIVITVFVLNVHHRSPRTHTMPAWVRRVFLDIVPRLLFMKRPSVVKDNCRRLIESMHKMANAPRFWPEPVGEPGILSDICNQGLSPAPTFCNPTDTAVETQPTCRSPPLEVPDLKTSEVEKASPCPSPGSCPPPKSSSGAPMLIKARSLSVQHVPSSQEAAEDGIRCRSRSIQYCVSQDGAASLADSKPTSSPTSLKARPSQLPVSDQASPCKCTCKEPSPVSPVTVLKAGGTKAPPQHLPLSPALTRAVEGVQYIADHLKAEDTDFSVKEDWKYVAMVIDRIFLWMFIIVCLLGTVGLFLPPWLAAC
Chain of Neuronal acetylcholine receptor; alpha4/beta2 (P12390 whole entry): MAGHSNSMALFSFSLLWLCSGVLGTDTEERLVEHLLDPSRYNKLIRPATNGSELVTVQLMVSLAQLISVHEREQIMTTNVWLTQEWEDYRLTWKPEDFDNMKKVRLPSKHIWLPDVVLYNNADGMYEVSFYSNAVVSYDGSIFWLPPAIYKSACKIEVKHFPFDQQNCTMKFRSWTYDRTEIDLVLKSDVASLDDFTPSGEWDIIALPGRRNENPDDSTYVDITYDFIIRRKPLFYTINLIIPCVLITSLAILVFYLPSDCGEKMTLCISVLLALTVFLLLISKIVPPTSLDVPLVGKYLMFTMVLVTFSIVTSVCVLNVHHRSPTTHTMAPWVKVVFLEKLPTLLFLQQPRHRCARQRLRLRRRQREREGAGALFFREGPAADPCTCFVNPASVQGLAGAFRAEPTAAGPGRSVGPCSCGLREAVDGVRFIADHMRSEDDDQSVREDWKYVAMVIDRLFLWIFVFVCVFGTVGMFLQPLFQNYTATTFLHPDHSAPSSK
T1 sequence (P30926 whole entry): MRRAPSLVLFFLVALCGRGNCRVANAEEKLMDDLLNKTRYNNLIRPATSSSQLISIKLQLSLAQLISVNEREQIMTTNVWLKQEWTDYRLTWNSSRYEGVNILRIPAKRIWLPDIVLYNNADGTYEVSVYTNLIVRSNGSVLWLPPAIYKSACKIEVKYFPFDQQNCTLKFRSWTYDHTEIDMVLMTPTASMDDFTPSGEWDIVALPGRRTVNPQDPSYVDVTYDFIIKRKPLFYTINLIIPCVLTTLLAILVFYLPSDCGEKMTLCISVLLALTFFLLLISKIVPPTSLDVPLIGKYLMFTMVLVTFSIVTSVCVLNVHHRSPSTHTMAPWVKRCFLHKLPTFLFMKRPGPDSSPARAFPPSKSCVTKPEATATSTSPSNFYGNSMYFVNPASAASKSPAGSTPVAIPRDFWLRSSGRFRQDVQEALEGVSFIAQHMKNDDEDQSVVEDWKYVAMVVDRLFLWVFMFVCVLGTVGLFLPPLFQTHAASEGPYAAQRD
T1 sequence (P32297 whole entry): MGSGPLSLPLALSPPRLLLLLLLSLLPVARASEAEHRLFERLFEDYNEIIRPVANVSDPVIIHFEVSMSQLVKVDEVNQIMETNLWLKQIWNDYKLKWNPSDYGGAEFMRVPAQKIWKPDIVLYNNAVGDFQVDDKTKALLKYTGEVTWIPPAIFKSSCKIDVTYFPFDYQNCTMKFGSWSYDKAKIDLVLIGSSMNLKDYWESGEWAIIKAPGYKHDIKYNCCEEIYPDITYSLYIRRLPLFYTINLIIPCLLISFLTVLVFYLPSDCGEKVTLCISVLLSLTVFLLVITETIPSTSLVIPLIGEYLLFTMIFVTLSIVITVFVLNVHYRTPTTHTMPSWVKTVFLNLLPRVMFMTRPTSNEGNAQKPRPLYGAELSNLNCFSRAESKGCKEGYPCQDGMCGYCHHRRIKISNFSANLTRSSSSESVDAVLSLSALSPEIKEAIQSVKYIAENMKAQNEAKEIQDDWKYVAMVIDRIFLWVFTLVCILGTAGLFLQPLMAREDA
Chain of Neuronal acetylcholine receptor; alpha3/beta2 (P04757 whole entry): as the sequence (P04757 whole entry) above
Chain of Neuronal acetylcholine receptor; alpha3/beta2 (P12390 whole entry): as the sequence (P12390 whole entry) above

| SMILES | IC50 [1] [µM] | inhibition [2] [%] | Activity [3] | IC50 [4] [µM] | inhibition [5] [%] | Selectivity ratio [6] | IC50 [7] [µM] | inhibition [8] | IC50 [9] [µM] | Ki [10] [µM] | inhibition [11] | inhibition [12] |
| --- | --- | --- | --- | --- | --- | --- | --- | --- | --- | --- | --- | --- |
| CC[C@H](C)[C@@H]1NC(=O)[C@H](Cc2cnc[nH]2)NC(=O)[C@H](CCC(N)=O)NC(=O)[C@H](CC(N)=O)NC(=O)[C@H](CC(N)=O)NC(=O)CNC(=O)[C@H](C)NC(=O)[C@@H]2CSSC[C@H](NC(=O)CN)C(=O)N[C@@H](CSSC[C@@H](C(=O)O)NC1=O)C(=O)N[C@@H](CO)C(=O)N[C@@H](Cc1cnc[nH]1)C(=O)N1CCC[C@H]1C(=O)N[C@@H](C)C(=O)N2 | 0.755 |  |  |  |  |  |  |  |  |  |  |  |
| CCC[C@@H]1NC(=O)[C@H](CC)NC(=O)[C@H](Cc2ccccc2)NC(=O)[C@@H]2CSSC[C@H](NC(=O)CN)C(=O)N[C@@H](CSSC[C@@H](C(=O)O)NC(=O)[C@H](Cc3ccc(O)cc3)NC1=O)C(=O)N[C@@H](CO)C(=O)N[C@@H](Cc1cnc[nH]1)C(=O)N1CCC[C@H]1C(=O)N[C@@H](CC)C(=O)N2 (H-GCCSHP[Abu]CF[Abu][Nva]YC-OH; disulfide 2-8, 3-13) |  | 75 | inactive | > 10 | 109 | > 1000 | > 10 | Dose-dependent effect | 0.183 | 0.27 | inactive | inactive |

From ChEMBL document CHEMBL3232963, “Discovery of a potent and selective α3β4 nicotinic acetylcholine receptor antagonist from an α-conotoxin synthetic combinatorial library” (J Med Chem, 2014)
